The results in this text go back to ChEMBL document CHEMBL1148174, “Antihyperlipidemic effect of flavonoids from Pterocarpus marsupium” (1993).

What all share (format): functional
Assay [1] has as its system Rattus norvegicus. Kind of assay: Antihyperlipidemic activity in diet-induced hyperlipidemic rat model assessed as serum triglyceride level at 40 mg/kg, po administered once daily in morning through gastric intubation for 14 days measured after 4 hrs of last dose. The method, boiled down: (§1)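 Male Charles Foster albino rats (200–250 g) fed a hyperlipidemic diet. Compound suspended in 5% EtOH/saline, given by gastric intubation each morning for 14 days; controls got vehicle. Killed 4 h after the last dose, serum taken by cardiac puncture. TC by Abell method, TG by Gottfried–Rosenberg, HDL-C by kit. LDL-C and VLDL-C by Friedewald calculation. Atherogenic index = (TC−HDL-C)/HDL-C. Mean ± SEM, n=6, t-test.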

The test system of assay [2] is Rattus norvegicus. Description: Antihyperlipidemic activity in diet-induced hyperlipidemic rat model assessed as ratio of HDLC to serum total cholesterol level at 40 mg/kg, po administered once daily in morning through gastric intubation for 14 days measured after 4 hrs of last dose.
Assay [3] relates to Rattus norvegicus. Description: Antihyperlipidemic activity in Triton-induced hyperlipidemic rat model assessed as serum total lipid level at 75 mg/kg, po administered for 2 days through gastric intubation immediately and 20 hrs after triton challenge measured after 4 hrs of last dose. Summed up:
(§2)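 Male Charles Foster albino rats (200–250 g), fasted 24 h, given Triton 400 mg/kg ip in saline. Compound given orally by gastric intubation right after Triton and again 20 h later. Killed by decapitation 4 h after the second dose. Serum separated and stored at −20°. Total cholesterol by Abell method, triglycerides by Gottfried–Rosenberg, total lipid by Frings–Dunn. Mean ± SEM, n=6, Student's t-test versus control.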

Assay [4] concerns Rattus norvegicus. Description: Antihyperlipidemic activity in Triton-induced hyperlipidemic rat model assessed as serum total cholesterol level at 75 mg/kg, po administered for 2 days through gastric intubation immediately and 20 hrs after triton challenge measured after 4 hrs of last dose. Summed up: as §2
The test system of assay [5] is Rattus norvegicus. Kind of assay: Antihyperlipidemic activity in diet-induced hyperlipidemic rat model assessed as serum total cholesterol level at 40 mg/kg, po administered once daily in morning through gastric intubation for 14 days measured after 4 hrs of last dose. The method, boiled down: as §1
The subject of assay [6] is Rattus norvegicus. Kind of assay: Antihyperlipidemic activity in diet-induced hyperlipidemic rat model assessed as serum VLDLC level at 40 mg/kg, po administered once daily in morning through gastric intubation for 14 days measured after 4 hrs of last dose. The method, boiled down: as §1
Assay [7] deals with Rattus norvegicus. Description: Antihyperlipidemic activity in diet-induced hyperlipidemic rat model assessed as serum LDLC level at 40 mg/kg, po administered once daily in morning through gastric intubation for 14 days measured after 4 hrs of last dose. The method, boiled down:
as §1

The test system of assay [8] is Rattus norvegicus. Description: Antihyperlipidemic activity in diet-induced hyperlipidemic rat model assessed as atherogenic index at 40 mg/kg, po administered once daily in morning through gastric intubation for 14 days measured after 4 hrs of last dose. The method, boiled down: as §1
Assay [9] has as its system Rattus norvegicus. Kind of assay: Antihyperlipidemic activity in diet-induced hyperlipidemic rat model assessed as serum HDLC level at 40 mg/kg, po administered once daily in morning through gastric intubation for 14 days measured after 4 hrs of last dose. Summed up:
as §1

Assay [10] relates to Rattus norvegicus. Description: Antihyperlipidemic activity in Triton-induced hyperlipidemic rat model assessed as serum triglyceride level at 75 mg/kg, po administered for 2 days through gastric intubation immediately and 20 hrs after triton challenge measured after 4 hrs of last dose. The method, boiled down: as §2

Consider `O=C1C[C@@H](c2ccc(O)cc2)Oc2cc(O)ccc21` [LIQUIRTIGENIN], for which the Activity was 198.1 mg/dL in assay [1]; 837.3 mg% in [3]; 406.7 mg% in assay [4]; 323.2 mg/dL in assay [5]; 39.6 mg/dL in assay [6]; 245.7 mg/dL in [7]. The Activity came out at 38.01 mg/dL in assay [9] and 572.9 mg% in assay [10]. Besides, in assay [2], the Ratio worked out at 0.11. Besides, the AI in [8] stood at 7.5.

For the compound `COc1cc(O)cc2c1C(=O)C(O)(Cc1ccc(O)cc1)O2` (stereo unspecified) [CARPUSIN], the Activity in [1] was found to be 190 mg/dL; in [5], 350.6 mg/dL; in assay [6], 41.1 mg/dL; in assay [7] it was 292.8 mg/dL; in [9], 32 mg/dL. In addition, the Ratio in assay [2] amounted to 0.09.
